Reference: ChEMBL document CHEMBL1135544, “Design, synthesis, and biological activity of hybrid compounds between uramustine and DNA minor groove binder distamycin A” (J Med Chem, 2002)

What follows are compounds tested on K562 (assay: In vitro antitumor activity against human chronic myeloid leukemia K562 cell line).
Assay type: functional, cell-based
Outline: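 K562 cells grown in RPMI 1640 with 10% fetal calf serum and 2 mM glutamine at 37 °C, 5% CO2. Exposed to drug for 1 h at 37 °C in the dark, then centrifuged and washed. Seeded at 10⁴ cells/well, 8 wells per sample, and cultured 4 days. MTT read at 550 nm. IC50 is the dose giving 50% of control OD, mean of at least three experiments.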
Work on `Cn1cc(NC(=O)c2cc(NC(=O)c3cc(NC(=O)Cn4cc(N(CCCl)CCCl)c(=O)[nH]c4=O)cn3C)cn2C)cc1C(=O)NCCC(=N)N` yielded an IC50 of 4.06 µM.
For `Cn1cc(NC(=O)c2cc(NC(=O)c3cc(NC(=O)CCCCCn4cc(N(CCCl)CCCl)c(=O)[nH]c4=O)cn3C)cn2C)cc1C(=O)NCCC(=N)N`, the IC50 was 0.14 µM.
Work on `O=C(O)CCCCCCn1cc(N(CCCl)CCCl)c(=O)[nH]c1=O` yielded an IC50 of over 100 µM.
With `Cn1cc(NC(=O)c2cc(NC(=O)c3cc(NC(=O)CCCCn4cc(N(CCCl)CCCl)c(=O)[nH]c4=O)cn3C)cn2C)cc1C(=O)NCCC(=N)N` the IC50 was 0.11 µM.
`Oc1ncc(N(CCCl)CCCl)c(O)n1` [URACIL MUSTARD] gave an IC50 of 5.1 µM.
In the case of `Cn1cc(NC(=O)c2cc(NC(=O)c3cc(NC(=O)CCCn4cc(N(CCCl)CCCl)c(=O)[nH]c4=O)cn3C)cn2C)cc1C(=O)NCCC(=N)N`, the IC50 is reported as 7.26 µM.
With `Cn1cc(NC(=O)c2cc(NC(=O)c3cc(NC(=O)CCCCCCn4cc(N(CCCl)CCCl)c(=O)[nH]c4=O)cn3C)cn2C)cc1C(=O)NCCC(=N)N` the IC50 was 0.07 µM.
Compound `O=C(O)CCCCCn1cc(N(CCCl)CCCl)c(=O)[nH]c1=O` has an IC50 of over 100 µM.
Compound `Cn1cc(NC(=O)c2cc(NC(=O)c3cc(NC(=O)CCn4cc(N(CCCl)CCCl)c(=O)[nH]c4=O)cn3C)cn2C)cc1C(=O)NCCC(=N)N` has an IC50 of 2.54 µM.
Work on `Cn1cc(NC(=O)c2cc(NC(=O)c3cc(NC=O)cn3C)cn2C)cc1C(=O)NCCC(=N)N` yielded an IC50 of over 100 µM.
In the case of `O=C(O)CCCCn1cc(N(CCCl)CCCl)c(=O)[nH]c1=O`, the IC50 is reported as over 100 µM.
With `O=C(O)CCCn1cc(N(CCCl)CCCl)c(=O)[nH]c1=O` the IC50 was over 100 µM.
